# Experimental data reported in PubChem BioAssay.
# Active and inactive are the calls of the source.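 Rule for the calls, unless noted: active = viability at or below 10% of carrier control in both of two separate runs; inconclusive = viability at or below 10% in only one of the two runs; inactive = the rest.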
# What was measured:
# [1] = Her2 expression decrease, cell viability multiplex – SKBR3 breast tumor cells, AlphaScreen, ATP viability, primary screen (AID 461;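 active = Her2 level under about 52% in both replicate screens, with viability over 70% of control, limit read from the data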;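 for Her2 level: lower value means less Her2 protein in the cells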;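 for viability: percent of carrier control wells set as 100% viability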); settings: SKBR3 Her2 protein level, 18-24 h, measured here: SKBR3 viability, ATP luminescence, at 10 µM
# [2] = molecular target: Receptor tyrosine-protein kinase erbB-2 (Homo sapiens) (UniProt P04626); experiment: as above; settings: 18-24 h, at 10 µM, stronger effect = lower value
# Receptor tyrosine-protein kinase erbB-2 (Homo sapiens), sequence (P04626 whole entry, looked up): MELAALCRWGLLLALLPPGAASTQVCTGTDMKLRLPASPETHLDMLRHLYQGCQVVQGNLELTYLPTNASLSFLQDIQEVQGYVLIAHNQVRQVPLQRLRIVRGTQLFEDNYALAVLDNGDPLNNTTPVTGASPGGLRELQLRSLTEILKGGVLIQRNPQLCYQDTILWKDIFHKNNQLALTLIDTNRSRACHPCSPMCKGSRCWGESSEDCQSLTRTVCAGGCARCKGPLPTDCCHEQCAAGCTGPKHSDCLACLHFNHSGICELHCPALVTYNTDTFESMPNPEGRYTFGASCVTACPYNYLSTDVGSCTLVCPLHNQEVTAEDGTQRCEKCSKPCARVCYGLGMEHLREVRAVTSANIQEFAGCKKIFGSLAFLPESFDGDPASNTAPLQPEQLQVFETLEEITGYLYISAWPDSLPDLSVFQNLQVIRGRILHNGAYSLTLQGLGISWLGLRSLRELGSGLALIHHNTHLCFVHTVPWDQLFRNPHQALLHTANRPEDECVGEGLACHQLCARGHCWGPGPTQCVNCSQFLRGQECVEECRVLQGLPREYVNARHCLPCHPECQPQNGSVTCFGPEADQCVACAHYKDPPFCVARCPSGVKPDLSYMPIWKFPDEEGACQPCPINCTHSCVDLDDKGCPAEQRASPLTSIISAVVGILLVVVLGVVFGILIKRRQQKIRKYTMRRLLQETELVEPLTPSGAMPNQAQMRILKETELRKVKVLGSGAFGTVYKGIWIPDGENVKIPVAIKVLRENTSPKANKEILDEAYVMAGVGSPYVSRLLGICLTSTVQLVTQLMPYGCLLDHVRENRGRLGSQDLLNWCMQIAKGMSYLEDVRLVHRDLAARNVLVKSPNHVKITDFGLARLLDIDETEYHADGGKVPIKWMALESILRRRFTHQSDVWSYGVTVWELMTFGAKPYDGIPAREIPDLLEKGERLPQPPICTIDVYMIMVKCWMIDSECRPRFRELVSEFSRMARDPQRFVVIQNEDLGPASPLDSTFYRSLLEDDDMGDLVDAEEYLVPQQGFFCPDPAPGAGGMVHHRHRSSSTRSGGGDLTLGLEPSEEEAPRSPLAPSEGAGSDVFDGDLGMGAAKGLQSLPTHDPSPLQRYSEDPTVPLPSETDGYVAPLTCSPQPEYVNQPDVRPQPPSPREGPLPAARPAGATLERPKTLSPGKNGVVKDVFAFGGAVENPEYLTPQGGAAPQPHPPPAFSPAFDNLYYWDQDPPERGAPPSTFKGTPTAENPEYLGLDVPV
# [3] = reduced viability of SK-BR-3 breast cancer cells – cell-based, 24 h, human, pilot screen (AID 572); settings: SK-BR-3 viability, CellTiter-Glo luminescence, at 10 µM, stronger effect = lower value;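 note: compound exposure lasted between 18 and 24 h rather than exactly 24 h; 100% = carrier-treated control wells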
# [4] = HUVEC growth inhibition – cell-based, human, primary screen (AID 575;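 active = viability at or below 30% in both replicate assays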;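 note: 100% = median of untreated cell wells with 0.1% DMSO on each plate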); settings: HUVEC proliferation, CellTiter-Glo luminescence, 72 h; at 10 µM; stronger effect = lower value
# In short: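 Test system – primary HUVEC, no more than 12 passages · Dosing – one dose, 10 µM final, 0.1% DMSO · Times – 72 h treatment at 37 °C · Measured by – ATP-based CellTiter-Glo luminescent read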
# [5] = MRP1 drug-resistance reversers in H69AR cells – cell-based, doxorubicin co-treatment, pilot screen (AID 601;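 active = viability loss from added drug above about 55%, and viability with drug at most 40%, in both replicates, limit read from the data, passing the limit was not always enough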); settings: CellTiter-Glo, 72 h, at 10 µM; for differential viability (reversal): stronger effect = higher value
# [6] = yeast transport mutant growth inhibition pilot in 384-well plates, post-Golgi transport modulator project (AID 636; in the data active = inhibition above about 31%); settings: absorbance 615 nm, about 18 h, stronger effect = higher value
# [7] = growth suppression of yeast trafficking mutant, preliminary HTS, modulators of trafficking downstream of Golgi apparatus project, 1536-format plate, OD 615 nm (AID 637; in the data active = inhibition above about 30%); settings: yeast transport mutant growth, absorbance 615 nm, 18 h; stronger effect = higher value
# [8] = H69AR cell proliferation blockers – human, duplicate replicates, primary screen (AID 580;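 active = viability at or under a set limit in both replicates, limit being median viability minus 3 SD, cut at about 48% in these data, passing the limit was not always enough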;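 note: 100% = mean luminescence of untreated wells and 0% = no signal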); settings: H69AR lung tumor cells viability, ATP luminescence, 72 h; at 10 µM; stronger effect = lower value
# [9] = H69AR cells + 2 uM doxorubicin, measured here: viability with 2 uM doxorubicin, stronger effect = lower value
# [10] = H69AR cells, compound alone cytotoxicity
SMILES,viability [1],Her2 level [2],viability [3],viability [4],differential viability (reversal) ([5]; H69AR cells + 2 uM doxorubicin),"viability [5, 9]","viability [5, 10]",inhibition [6],inhibition [7],viability [8]
C/C(Cl)=C/Cn1c(SCc2ccc(Cl)cc2)nc2c1c(=O)[nH]c(=O)n2C,102%,110% (inactive),102% (inactive),78.8% (inactive),-6.12% (inactive),60.4%,54.3%,-1.33% (inactive),-7.1% (inactive),–
CCSc1nnc(NC(=O)c2ccccn2)s1,92%,80.5% (inactive),92% (inactive),18.4% (active),-14% (inactive),34.8%,20.8%,4.03% (inactive),9.21% (inactive),–
COc1cccc(Cn2c(-c3nonc3N)nc3ccccc32)c1,93.5%,82% (inactive),93.5% (inactive),58.2% (inactive),-46.7% (inactive),62.7%,16%,-2.6% (inactive),-2.06% (inactive),–
Cc1cc(C)c2c(n1)nn1c(N3CCN(c4ccccc4C)CC3)cc(C)nc21,73.5%,95.5% (inactive),73.5% (inactive),92.4% (inactive),-0.53% (inactive),73.6%,73.1%,1.18% (inactive),6.73% (inactive),–
O=C(Nc1ccc(F)cc1)N(Cc1ccco1)Cc1cc2cc3c(cc2[nH]c1=O)OCO3,86.5%,90.5% (inactive),86.5% (inactive),58.7% (inactive),35.4% (inactive),19.6%,55%,-6.32% (inactive),-12.8% (inactive),–
CCOc1ccc2nc(NC(=O)C3CCCN(S(=O)(=O)c4c(C)noc4C)C3)sc2c1 (stereo unspecified),124%,74% (inactive),124% (inactive),49.7% (inactive),-23.4% (inactive),71.2%,47.9%,6.28% (inactive),7.5% (inactive),–
COc1ccc(C(C)(C)C)cc1NC(=O)Nc1ccc2c(c1)OCO2,108%,89.5% (inactive),108% (inactive),64.8% (inactive),-12% (inactive),57.2%,45.3%,-1.18% (inactive),23.4% (inactive),–
C=CCSC1=C(C#N)C(c2ccccc2C)CC(=O)N1 (stereo unspecified),95.5%,99% (inactive),95.5% (inactive),89% (inactive),-0.42% (inactive),10.6%,10.1%,-2.21% (inactive),-2.38% (inactive),–
N#C/C(C(=O)NCc1ccco1)=C1/SC(Cc2ccc(F)cc2)C(=O)N1c1ccccc1 (stereo unspecified),112%,84% (inactive),112% (inactive),88.3% (inactive),-10.3% (inactive),58.3%,48%,-3.68% (inactive),-1.64% (inactive),–
Cn1c(Cc2ccccc2)nnc1SCC(=O)c1ccc(Br)s1,97.5%,83.5% (inactive),97.5% (inactive),81.4% (inactive),-4.43% (inactive),53.9%,49.4%,-2.08% (inactive),-5.4% (inactive),–
Cc1cccc(N2CCN(C(=O)c3ccc(NS(=O)(=O)c4c(C)noc4C)cc3)CC2)c1C,98%,106% (inactive),98% (inactive),68.2% (inactive),13.6% (inactive),46.2%,59.8%,-3.68% (inactive),2% (inactive),–
O=C(c1cc(-c2ccco2)nn1-c1cccc(Cl)c1)N1CCCCC1,111%,84.5% (inactive),111% (inactive),95% (inactive),-25.9% (inactive),79.2%,53.3%,-2.24% (inactive),-1.94% (inactive),–
O=C(Nc1sc2c(c1C(=O)NCc1ccco1)CCCC2)c1ccc2c(c1)OCO2,89.5%,92.5% (inactive),89.5% (inactive),78.7% (inactive),-11.3% (inactive),72.7%,61.4%,1.22% (inactive),-6.35% (inactive),–
CC1=C(C(=O)OC2CCCCC2)C(c2ccc(C)o2)C2=C(CC(C)(C)CC2=O)N1 (stereo unspecified),77.5%,83% (inactive),77.5% (inactive),50.5% (inactive),13.1% (inactive),37.4%,50.5%,0.38% (inactive),-7.83% (inactive),–
CC(=O)c1ccccc1Oc1nc(CN2CCOCC2)nc2scc(-c3cccs3)c12,87.5%,79% (inactive),87.5% (inactive),73.3% (inactive),32.8% (inactive),17.1%,49.9%,-8.24% (inactive),2.46% (inactive),–
Cc1ccc2cc(CN(CCN3CCCC3)C(=O)Nc3ccc(F)cc3)c(=O)[nH]c2c1C,94.5%,81% (inactive),94.5% (inactive),38.8% (inactive),-12.2% (inactive),25.6%,13.5%,0.52% (inactive),-0.79% (inactive),–

SMILES,viability [1],Her2 level [2],viability [3],viability [4],differential viability (reversal) ([5]; H69AR cells + 2 uM doxorubicin),"viability [5, 9]","viability [5, 10]",inhibition [6],inhibition [7],viability [8]
CC(C)(C)c1cc(NC(=O)c2cc(F)c(F)c(F)c2F)no1,102%,92% (inactive),102% (inactive),63.6% (inactive),-20.6% (inactive),70.8%,50.2%,2.08% (inactive),-3.83% (inactive),–
CCOC(=O)c1sc(Nc2nc3c(OC)cccc3s2)nc1C,81.5%,72% (inactive),81.5% (inactive),63.3% (inactive),-7.45% (inactive),66.6%,59.2%,0.13% (inactive),-4.76% (inactive),–
CCOC(=O)c1c(C)oc2c1c(C(c1ccncc1)N1CCOCC1)c(O)c1ccccc12 (stereo unspecified),104%,85% (inactive),104% (inactive),9.39% (active),-5.27% (inactive),6.38%,1.11%,-0.13% (inactive),-3.49% (inactive),–
CCn1c(CNc2ccc(OC)cc2)nnc1SCC(=O)c1ccc(OC)cc1,110%,91% (inactive),110% (inactive),68.8% (inactive),-14.7% (inactive),65.5%,50.8%,-3.64% (inactive),0.33% (inactive),–
c1ccc2c(-c3nc(C4CCCCC4)no3)cc(-c3ccncc3)nc2c1,72.5%,69% (inactive),72.5% (inactive),66.6% (inactive),-5.85% (inactive),49.4%,43.6%,45.3% (active),8.23% (inactive),–
O=C(NCc1ccc2c(c1)OCO2)c1cccc2c1C(=O)N(C1CCCCC1)C2,102%,72.5% (inactive),102% (inactive),87% (inactive),-12.7% (inactive),71.9%,59.2%,-0.38% (inactive),2.83% (inactive),–
CCCc1cc(-c2n[nH]c(C)c2-c2ccc(C(=O)OCC)o2)c(O)cc1O,78%,72% (inactive),78% (inactive),39.4% (inactive),-10.2% (inactive),38.2%,28%,-4.74% (inactive),1.45% (inactive),–
CCOC(=O)N1CCN(CCC(=O)c2ccc(Cl)cc2)CC1,106%,89.5% (inactive),106% (inactive),86.4% (inactive),-5.11% (inactive),17.9%,12.8%,-2.99% (inactive),-6.51% (inactive),–
CN1CC=C2C(C#N)=C(N)C(C#N)(C#N)[C@H](c3cccc(Cl)c3)C2C1 (stereo partly specified),94%,73.5% (inactive),94% (inactive),83% (inactive),32.6% (inactive),22.1%,54.7%,-4.27% (inactive),-1.9% (inactive),–
Nc1ncnc2oc(-c3ccco3)c(-c3ccco3)c12,96.5%,77% (inactive),96.5% (inactive),–,7.29% (inactive),68.4%,75.7%,-0.13% (inactive),-4.03% (inactive),75.7% (inactive)
COc1cccc(C(=O)Nc2c(C(N)=O)oc3ccccc23)c1,86.5%,69% (inactive),86.5% (inactive),65.9% (inactive),-13.6% (inactive),62.4%,48.7%,-5.33% (inactive),3% (inactive),–
COc1ccc(CNc2oc(COc3ccccc3Cl)nc2C#N)cc1,84%,68.5% (inactive),84% (inactive),–,-4.78% (inactive),92.1%,87.3%,0.26% (inactive),14.1% (inactive),87.3% (inactive)
COc1ccc(-c2n[nH]c(C)c2-c2ccc(Cl)cc2)c(O)c1OC,83.5%,109% (inactive),83.5% (inactive),–,-10.6% (inactive),33.8%,23.2%,-0.92% (inactive),4.26% (inactive),23.2% (active)
O=C(NC1CCCCC1)C(c1ccccc1)N(Cc1ccco1)C(=O)Cn1cnc2ccccc21 (stereo unspecified),102%,90% (inactive),102% (inactive),–,8.18% (inactive),70.1%,78.3%,-5.33% (inactive),-4.92% (inactive),78.3% (inactive)
O=C(O)CCc1cc(I)c(Oc2ccc(O)c(I)c2)c(I)c1,104%,76.5% (inactive),104% (inactive),–,3.29% (inactive),98.8%,102%,–,–,102% (inactive)
CCOC(=O)c1ccc(N=Cc2nc(-c3ccccc3)oc2OC(C)=O)cc1,106%,75.5% (inactive),106% (inactive),–,-5.29% (inactive),23.2%,17.9%,-4.47% (inactive),-2.38% (inactive),17.9% (active)
